Bioassay records as filed in PubChem BioAssay.
WT yeast gro inh = growth inhibition of WT yeast, mitochondrial fusion screen; hit rate 2.1% among 190,000; mitochondrial fusion phenotypic screen, WT strain; inhibition, % at 10 µM; AID 1362; in the data active means inhibition above about 58%; tested in S. cerevisiae
Lmaj promast = reduces viability of Leishmania major promastigotes | resazurin fluorescence viability | inhibition, % at 10 µM | hit rate 9% among 200,000 | AID 1063; in the data active means inhibition above about 50%;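 further: promastigotes grown with compound for 44 hours at 28 °C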
m-calpain inh = blocks pig calpain II enzyme activity. purified calpain II, fluorogenic peptide substrate, 30 min. inhibition, % at 16 µM. hit rate 0.37% among 220,000;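 active means inhibition above about 50%, limit read from the data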
PMI activator = activators of human phosphomannose isomerase; P34949; purified human PMI, coupled resazurin fluorescence, 20 min; stronger effect = higher value; 1 = vehicle control, 0 substrate-free wells; activation factor at 20 µM; hit rate 0.005% among 190,000; AID 1214;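 active means activation factor of 2 or more at 20 µM, relative to plate controls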
Target sequence (P34949 whole entry, looked up): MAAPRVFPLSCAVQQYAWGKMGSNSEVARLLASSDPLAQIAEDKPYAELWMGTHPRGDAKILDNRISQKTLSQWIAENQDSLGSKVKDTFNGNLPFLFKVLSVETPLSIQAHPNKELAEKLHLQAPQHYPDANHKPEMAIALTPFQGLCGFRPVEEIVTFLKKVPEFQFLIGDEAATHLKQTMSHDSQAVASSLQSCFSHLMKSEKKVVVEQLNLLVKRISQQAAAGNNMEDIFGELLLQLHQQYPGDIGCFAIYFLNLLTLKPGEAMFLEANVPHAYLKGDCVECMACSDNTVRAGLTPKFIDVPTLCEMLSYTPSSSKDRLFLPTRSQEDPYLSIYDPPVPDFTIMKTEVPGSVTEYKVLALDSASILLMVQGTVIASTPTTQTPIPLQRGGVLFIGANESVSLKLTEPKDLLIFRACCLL
PMI act hi M6P = increases human PMI activity with near-saturating mannose 6-phosphate | hit rate 0.34% among 190,000 | coupled PMI enzyme assay, resazurin fluorescence, 20 min; stronger effect = higher value; 1 = untreated enzyme, 0 = substrate-free blank | activation factor at 20 µM;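 active means activation factor of 2 or more at 20 µM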
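Material: human phosphomannose isomerase with PGI, G6PDH, diaphorase coupling enzymes; amount: PMI at 15 ng/mL final; also added: Mannose-6-phosphate 1.0 mM (near-saturating) plus 0.22 mM NADP+; incubation: enzyme reaction with compound 20 min at room temperature; signal: resorufin fluorescence (Ex 544/Em 590 nm) from resazurin via diaphorase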
Rad51 HR inh = blocks human Rad51 in homologous recombination | Q06609 | hRad51 DNA strand exchange, fluorescence dequenching | inhibition, % at 10 µM | hit rate 0.085% among 200,000;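 active means inhibition above 40% at the single screening dose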
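Material: Human Rad51 nucleoprotein filaments preassembled on unlabelled ssDNA | Also added: Labelled 47-mer dsDNA for strand exchange | Dosing: Single dose, 10 µM final compound | Schedule: 30-min compound preincubation and 15-min exchange, both room temperature | Technique: Fluorescence dequenching at 485/520 nm | Measure: Percent inhibition relative to plate controls and blanks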
Of the large screens only hits and unclear results are named; the others gave an inactive call; ! = a repeat was not active. Most compounds without a hit are left out; they make up all but 9.8% or so of the library.

O=c1[nH]c(/C(Cl)=C/c2c(F)cccc2Cl)nc2cc(Cl)ccc12	Lmaj promast 79.4
O=C(Nc1ncc(Cc2ccccc2Cl)s1)c1ccc(-c2cccc([N+](=O)[O-])c2)o1	Lmaj promast 92
COc1ccc(CN2CCC(C(=O)N3CCCC(C)C3)CC2)cc1OC (stereo not drawn)	none
O=C(Nc1ccc(Br)c(C(F)(F)F)c1)c1ccc(C(F)(F)F)cc1	none (no result: WT yeast gro inh, Lmaj promast, PMI activator, PMI act hi M6P)
Cc1ccc(S(=O)(=O)N2CCOCC2)cc1NC(=O)COC(=O)c1cccnc1Cl	none
Fc1ccc(COc2ccc(Br)cc2CNCc2ccncc2)cc1	Lmaj promast 97
CSc1cccc(NC(=S)N2CCCN(Cc3ccccc3F)C2)c1	Lmaj promast 76
O=C(NCC(c1cccnc1)N1CCOCC1)c1ccc2c(c1)OCO2 (stereo not drawn)	none
CN(C)c1ccnc(Oc2ccc(C(C)(C)C)cc2)c1C#N	m-calpain inh 59
Nc1ccc2c(c1)N=[N+]([O-])c1cc(N)ccc1C2	none (no result: WT yeast gro inh, Lmaj promast, PMI activator, PMI act hi M6P)
Cc1cccc(C)c1-n1cccc1/C=C1\SC(=S)N(c2cccc(C(=O)O)c2)C1=O	WT yeast gro inh 84, m-calpain inh 111 (no result: Rad51 HR inh)
CCOC(=O)n1c(=O)[nH]c2ccc(Br)cc21	none
CCOC(=O)C1=C(C)OC(N)=C(C(=O)OCC)C1c1ccncc1 (stereo not drawn)	none
Cc1nn(-c2ccccc2)c2nc(-c3ccncc3)cc(C(=O)NCc3ccco3)c12	none
COc1ccc(OCC(O)Cn2c(=N)n(CCN3CCOCC3)c3ccccc32)cc1 (stereo not drawn)	none
O=C(Nc1ccc(Br)c(C(F)(F)F)c1)c1ccccc1	WT yeast gro inh 66.1, Lmaj promast 61.4
O=C(N/N=C/c1cccc(Oc2ccccc2)c1)c1cccc(Br)c1	Lmaj promast 95
CC1CCN(C(=O)c2ccc3c(c2NCCO)C(=O)c2ccccc2C3=O)CC1	WT yeast gro inh 71
Cc1cc(CSc2ccccc2)ccc1NC(=O)c1ccc(CN2CCOCC2)cc1	Lmaj promast 63
CC(C)Cn1c(-c2csc(C(C)C)c2)n[nH]c1=S	WT yeast gro inh 67, m-calpain inh 54
Cc1ccc(Nc2c(-c3ccccc3O)nc3cnccn23)cc1	Lmaj promast 79
COC1=C(Nc2ccc(O)cc2)C(=O)c2ccccc2C1=O	Lmaj promast 53
NS(=O)(=O)c1ccc(NC(=O)Nc2ccc(C(F)(F)F)cc2)cc1	none (no result: WT yeast gro inh, Lmaj promast, PMI activator, PMI act hi M6P)
C=CCn1c(SCc2c(C(=O)OC)sc(N)c2C(=O)OC)nnc1-c1ccc(Br)cc1	Lmaj promast 99
CC(c1ccco1)N(C(=O)c1ccccc1NS(=O)(=O)c1ccc(Cl)c([N+](=O)[O-])c1)c1ccccn1 (stereo not drawn)	Lmaj promast 80.5
COc1cc(/C=C/C(=O)O)cc(S(=O)(=O)Nc2ccccc2Oc2ccccc2)c1OC	none (no result: WT yeast gro inh, Lmaj promast, PMI activator, PMI act hi M6P)
O=C(O)Cc1ccc(-n2cccc2)cc1	none
Cc1cc(NN)nc2ccc(Cl)cc12	none
O=C(NC(=S)Nc1ccccc1N1CCCCC1)c1cccs1	Lmaj promast 91
O=C(C1CCN(C2CCN(C/C=C/c3ccccc3)CC2)CC1)N1CCOCC1	Lmaj promast 59 (no result: Rad51 HR inh)
Cc1onc(-c2ccccc2Cl)c1C(=O)N1CCc2ccccc2C1	Lmaj promast 96
CN(c1ccccc1)S(=O)(=O)c1cccc(NC(=O)c2ccc3ncsc3c2)c1	none (no result: WT yeast gro inh, Lmaj promast, PMI activator, PMI act hi M6P)
S=C(Nc1ccc(Br)cc1)N1CCN(C2CCCCC2)CC1	Lmaj promast 88.5
CCc1ccc(Nc2nnc(SCC(=O)N(C)CC(=O)Nc3ccccc3CC)s2)cc1	Lmaj promast 73
CC1(C)C2CC=C(/C=N/NC(=O)c3ccccc3Br)C1C2 (stereo not drawn)	Lmaj promast 100
CCCCCCNCc1ccc(Br)cc1	Lmaj promast 86
O=C(Nc1ccccc1)c1cc2c(=O)c3ccccc3oc2nc1C(F)(F)F	none
COc1ccc(CCNC(=O)c2cccs2)cc1OC	none
Cc1cc(C(C)(C)C)cc(C)c1C(=O)O	none (no result: WT yeast gro inh, Lmaj promast, PMI activator, PMI act hi M6P, Rad51 HR inh)
Cc1cc(=O)c(C(=O)O)nn1-c1ccc(Cl)cc1	none (no result: WT yeast gro inh, Lmaj promast, PMI activator, PMI act hi M6P)
COc1cc(NC(=O)c2n[nH]c(=O)c3ccccc23)cc(OC)c1	none (no result: WT yeast gro inh, Lmaj promast, PMI activator, PMI act hi M6P)
Cc1ccccc1N=Nc1ccc(O)c2ncccc12	Lmaj promast 100
CCOC(=O)c1nnn(-c2nonc2-n2cccc2)c1-c1cccc([N+](=O)[O-])c1	none
COc1cc(OC)c(OC)cc1/C=N/Nc1nc2ccccc2[nH]1	none (no result: WT yeast gro inh, Lmaj promast, PMI activator, PMI act hi M6P)
COc1cc(CNC2CCCC2)cc(Cl)c1OCc1ccc(F)cc1	Lmaj promast 101
CN1C(=O)/C(=C/c2cn(CC(=O)N3CCCCC3)c3ccccc23)c2ccccc21	Lmaj promast 86
Cc1nc2ccc(N=NC3=C(O)CC(C)(C)CC3=O)cc2s1	Lmaj promast 91
CN(C)CCC(=O)N1c2ccccc2Sc2ccc(Cl)cc21	none
Cc1ccc(C)n1-c1ccc(C(=O)Nc2ccccc2)cc1	none
CCCCC(=O)Nc1ccc(NC(=S)NC(=O)CCCCl)cc1OC	none
Cc1ccccc1OCC(O)Cn1c(=N)n(CCN2CCOCC2)c2ccccc21 (stereo not drawn)	Lmaj promast 51!
CCn1cc(/C=N/NC(=O)c2cc3c(ccc4ccccc43)o2)c2ccccc21	Lmaj promast 100
COc1cc(CNn2c(C)n[nH]c2=S)cc(Cl)c1OCc1ccc(F)cc1	WT yeast gro inh 71
Cc1ccc(C(=O)N2CCCC2)cc1S(=O)(=O)Nc1ccccc1	none
Cc1ccc(C(=O)Nc2ccc(C(=O)O)cc2)cc1S(=O)(=O)NCc1ccccc1	none
CCOc1cc(N2CCOCC2)c(OCC)cc1NC(=O)COC(=O)c1cc2ccccc2cc1O	Lmaj promast 62
Cc1ccnc(NC(c2ccccn2)c2c(C)[nH]c3ccccc23)c1 (stereo not drawn)	Lmaj promast 74
CN(C)CC/C=C1/c2ccccc2Sc2c(O)cc(Cl)cc21	Lmaj promast 98
CC(=O)c1ccc(N2CCN(Cc3nc(Cc4ccccc4)no3)CC2)cc1	none
C/C(=N\NC(=O)c1ccccn1)c1ccc(Cl)cc1	none (no result: WT yeast gro inh, Lmaj promast, PMI activator, PMI act hi M6P, Rad51 HR inh)
Cc1cc(N/N=C/c2cccc(Cl)c2)nc(-n2nc(C)cc2C)n1	none (no result: WT yeast gro inh, Lmaj promast, PMI activator, PMI act hi M6P)
Cn1nccc1C(=O)Oc1cccc(/C=N/NC(=O)c2ccccc2O)c1	none (no result: Rad51 HR inh)
Cc1ccc(NC(=S)NCCC2=CCCCC2)cc1	WT yeast gro inh 68
Cc1ccc2cc3cc(C(=O)NCCCN4CCCCCC4)oc3nc2c1	Lmaj promast 97 (no result: Rad51 HR inh)
CCc1cc2c(=O)c(-c3cscn3)coc2cc1O	WT yeast gro inh 69 (no result: Rad51 HR inh)
CCCCCOP(=O)(OCCCCC)C1(NS(=O)(=O)c2ccccc2)C=CC(=O)c2ccccc21 (stereo not drawn)	Lmaj promast 100
COC(=O)[C@@]1(Cc2ccc(OC)cc2)[C@H]2c3cc(C(=O)N(C)C)n(C[C@H](O)CO)c3C[C@H]2CN1C(=O)c1ccccc1	none
CC1(C2CC2)NC(=O)N(CC(=O)Nc2ccccc2-c2ccccc2)C1=O (stereo not drawn)	none
COc1ccccc1C(c1nnnn1Cc1ccco1)N1CCN(c2cccc(C)c2C)CC1 (stereo not drawn)	Lmaj promast 74.2
Cc1ccc(C)c2[nH]c(=O)c(C(c3nnnn3C3CCCC3)N3CCOCC3)cc12 (stereo not drawn)	none
